Source: PubChem BioAssay (Sanford-Burnham Center for Chemical Genomics)
An excerpt weighted towards active compounds, which were near 0.72% of everything screened.
hIAP block: human IAP inhibitors, primary screen, biochemical, luminescence, uHTS; Intestinal-type alkaline phosphatase (Homo sapiens), P09923; purified IAP, CDP-Star luminescence, 30 min; inhibition, % at 10 µM; hit rate 0.12% among 330,000;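 active means inhibition reaching a set limit with compound at 10 µM in the primary screen, cut at about 35% in these data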;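 further: plate controls were DMSO wells with enzyme for no effect and no-enzyme buffer wells for full effect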
Target sequence (P09923 whole entry, looked up): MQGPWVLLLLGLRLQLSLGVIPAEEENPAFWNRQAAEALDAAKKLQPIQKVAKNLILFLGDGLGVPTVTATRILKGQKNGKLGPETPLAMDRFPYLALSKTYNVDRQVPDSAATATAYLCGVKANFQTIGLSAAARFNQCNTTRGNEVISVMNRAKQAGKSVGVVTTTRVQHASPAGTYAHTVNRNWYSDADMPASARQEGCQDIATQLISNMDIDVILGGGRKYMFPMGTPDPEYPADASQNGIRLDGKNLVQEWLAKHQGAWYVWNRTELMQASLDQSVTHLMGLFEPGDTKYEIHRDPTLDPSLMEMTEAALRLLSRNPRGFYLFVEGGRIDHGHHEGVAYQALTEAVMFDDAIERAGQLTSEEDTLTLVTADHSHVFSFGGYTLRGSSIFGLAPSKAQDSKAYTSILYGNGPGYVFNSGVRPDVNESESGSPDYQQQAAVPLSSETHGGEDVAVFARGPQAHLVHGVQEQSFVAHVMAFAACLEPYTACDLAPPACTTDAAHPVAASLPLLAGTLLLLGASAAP
mIAP inh: inhibitors of mouse IAP, primary screen, biochemical, luminescence, uHTS; hit rate 0.2% among 330,000; inhibition, % at 10 µM; purified mouse IAP, CDP-Star luminescence, 30 min;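 active means inhibition of at least 40% at 10 µM in the primary screen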;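 further: plate controls were DMSO with enzyme for no effect and no enzyme wells for full effect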
bIAP inh: bovine intestinal alkaline phosphatase inhibitors, primary screen, selectivity assay for TNAP inhibitor project, biochemical, bovine IAP, CDP-star luminescence. inhibition, % at 20 µM. alkaline phosphatase, intestinal [Bos taurus]. purified bovine IAP, 30 min. 190,000 tested, under 10 active;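 active means over 50% inhibition of intestinal alkaline phosphatase at 20 µM in the single-dose screen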
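Assay system: bovine IAP enzyme; medium: DEA buffer 100 mM, pH 9.8, with MgCl2 1.0 mM, ZnCl2 0.02 mM; doses: 20 µM single dose; incubation: enzyme reaction for 30 min at room temperature; detection: CDP-star luminescence signal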
mIAP activ: activators of mouse IAP, primary screen, biochemical, luminescence, uHTS; intestinal alkaline phosphatase [Mus musculus]; muIAP, CDP-Star luminescence, 30 min; hits give high values; 1 = vehicle-only enzyme signal, 0 = enzyme-free wells; activation factor at 10 µM; hit rate 0.24% among 330,000; AID 2805, 2010;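 active means activation factor of at least 2 at 20 µM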
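System: mouse IAP enzyme. Reagent: CDP-Star chemiluminescent phosphatase substrate. Benchmarks: DMSO wells, no-enzyme wells. Times: 30 min enzyme-substrate-compound incubation at room temperature. Detection: luminescence from enzymatic CDP-Star hydrolysis. Doses: test compounds delivered from DMSO solution.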
bIAP act: bovine intestinal alkaline phosphatase activators, primary screen, biochemical, bovine IAP, CDP-star luminescence. alkaline phosphatase, intestinal [Bos taurus]. purified bovine IAP, 30 min; hits give high values; fold of DMSO-control signal, blank-subtracted. activation factor at 20 µM. hit rate 0.17% among 200,000. AID 1016, 2008;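 active means activation factor of 2 or more at 20 µM, a signal rise over negative controls twice the positive control's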
hIAP activ: human IAP activators, primary screen, biochemical, luminescence, uHTS; Intestinal-type alkaline phosphatase (Homo sapiens), P09923; purified human IAP, CDP-Star luminescence, 30 min; hits give high values; 1 = vehicle-only enzyme, 0 = enzyme-free background; activation factor at 10 µM; hit rate 0.16% among 330,000;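 active means activation factor of the enzyme at least 2-fold when tested at 20 µM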
mIAP inh conf: inhibitors of mouse IAP, confirmation, biochemical, luminescence, single concentration; purified mouse IAP, CDP-Star luminescence, 30 min; AID 434971, 2010; inhibition, % at 10 µM; hit rate 4.7% among 11,000; shares compounds with mIAP inh;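 active means inhibition of at least 40% at 10 µM in either of the two replicates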;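 further: plate controls were DMSO wells with enzyme for no effect and buffer wells lacking enzyme for full effect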
* marks the source's active call; other numbers are inactive results; i = inactive; / = no result given.

SMILES	hIAP block	mIAP inh	bIAP inh	mIAP activ	bIAP act	hIAP activ	mIAP inh conf
C=CCN=C(NC#N)SCCc1ccccc1	0	0	34	0.99	0.7	1	/
Cc1ccc(S(=O)(=O)N2CCN(CC(=O)Nc3ccc4c(c3)CCC4)CC2)cc1C	-9	-19	-2	1.2	1	1.1	/
COc1ccc(C[C@H]2CN3C(=NC[C@@H]3Cc3ccccc3)N2C[C@H](C)NC(=O)CCC2CCCCC2)cc1	7	7	/	0.93	/	0.93	/
CC(C)(C)NC(=O)C(=O)NN=C1CCCCCC1	-7	-5	2	1	1	1.1	/
C#CCOCCOCCOCCNc1nc(N2CCN(C(=O)CCCCCCCCCCNC(=O)[C@H]([C@@H](C)CC)n3cc(CCCCCN)nn3)CC2)nc(N2CCN(C(=O)CCCCCCCCCCNC(=O)[C@H]([C@@H](C)CC)n3cc(CCCCN=C(N)N)nn3)CC2)n1	-16	i	/	18*	/	1.2	i
Cc1ccc(NC(=O)C(Cc2ccccc2)n2cccc2)cc1 (stereo unspecified)	-14	-28	/	1.3	/	1.1	/
FC(F)Sc1ccc(NC(=S)NC(c2ccccc2)c2ccccc2)cc1	-72	i	13	12*	0.9	1.7	-277
Cc1ccc(NC(=O)NCC2CCN(Cc3cccc(Cl)c3)CC2)c(Cl)c1	-46	-246	-20	3.5*	1.2	1.5	-120
CCc1ccc(NC(=O)NC2CCCCCCC2)cc1	-56	-172	/	2.7*	/	1.6	-213
OC(c1ccccc1)c1nc2ccccc2[nH]1 (stereo unspecified)	10	-1	/	1	/	0.9	/
O=C(CCCN1C(=O)/C(=C\c2ccco2)SC1=S)Nc1ccc(O)cc1C(=O)O	21	68*	/	0.32	/	0.79	75*
Cn1cnnc1SCC(=O)Nc1ncc([N+](=O)[O-])s1	-24	41*	/	0.59	/	1.2	51*
COc1ccc(S(=O)(=O)N(C)C[C@H]2Oc3ccc(NC(=O)NC4CCCCC4)cc3C(=O)N([C@H](C)CO)C[C@@H]2C)cc1	6	-373	/	4.7*	/	0.94	-174
COC(=O)c1sc2nc(-c3ccco3)ccc2c1N	6	52*	3	0.48	1	0.94	53*
O=C1/C(=C\c2ccco2)SC(=S)N1C1CCS(=O)(=O)C1 (stereo unspecified)	0	64*	/	0.36	/	1	71*
C[C@H](CO)N1C[C@H](C)[C@@H](CN(C)S(=O)(=O)c2ccc(F)cc2)Oc2ccc(NC(=O)NC3CCCCC3)cc2C1=O	-27	-317	/	4.2*	/	1.3	-120
COc1ccccc1C(CC(=O)Nc1ccc(C)c(C)c1)c1ccc(OC(C)C)cc1 (stereo unspecified)	0	-114	15	2.1*	0.8	1	-106
CCOC(=O)CSC1=Nc2ccccc2C2=NC(CC(=O)NCc3ccc4c(c3)OCO4)C(=O)N12 (stereo unspecified)	20	44*	-2	0.56	1	0.8	59*
CCCSC1=N/C(=C\C=C\c2ccco2)C(=O)S1	6	45*	31	0.55	0.7	0.94	61*
Cc1cc(/C=C2\SC(=S)NC2=O)c(C)n1C	7	59*	20	0.41	0.8	0.93	62*
Cc1ccc(S(=O)(=O)/N=C2/NC(=O)/C(=C\c3cc(Br)cc(Br)c3O)S2)cc1	3	43*	/	0.57	/	0.97	49*
COc1ccc(/C=N/N2C(=O)CSC2=S)cc1Br	-13	22	/	0.78	/	1.1	/
Cc1cc(-c2ccc(N=Nc3c(S(=O)(=O)O)cc4cc(S(=O)(=O)O)cc(N)c4c3O)c(C)c2)ccc1N=Nc1c(S(=O)(=O)O)cc2cc(S(=O)(=O)O)cc(N)c2c1O	28	77*	/	0.23	/	0.72	83*
N#C/C(=C\c1coc2ccc(O)cc2c1=O)C(=O)Nc1nc2ccccc2s1	2	60*	/	0.4	/	0.98	64*
Cc1cc(C)cc(NC(=S)NC2CC3CCCC(C2)N3CC(C)C)c1 (stereo unspecified)	-11	-38	15	1.4	0.9	1.1	/
SMILES	hIAP block	mIAP inh	bIAP inh	mIAP activ	bIAP act	hIAP activ	mIAP inh conf
Oc1ccc(Cl)cc1-c1cc(-c2ccco2)[nH]n1	1	80*	-11	0.2	1.1	0.99	80*
CCN1CCN(C(CNS(=O)(=O)c2cccs2)c2cccnc2)CC1 (stereo unspecified)	17	3	/	0.97	/	0.83	/
COCCN(C(=O)COC(=O)C1(c2ccccc2)CC1)c1c(N)n(CC(C)C)c(=O)[nH]c1=O	6	6	/	0.94	/	0.94	/
CCC1CCc2sc(C(=O)NCC(c3ccccc3OC)N3CCCC3)cc2C1 (stereo unspecified)	11	-14	/	1.1	/	0.89	/
CC(C)c1ccc(NC(=O)NC2(C(=O)NCc3cccnc3)CCCCC2)cc1	-72	-53	/	1.5	/	1.7	/
O=c1oc(-c2ccc(O)c(O)c2)cc2cccc(O)c12	13	23	/	0.77	/	0.87	/
CN1C(=O)CSc2ccc(NC(=O)NCCC3=CCCCC3)cc21	-96	-279	12	3.8*	0.9	2	-122
COc1ccc(NC(=O)[C@H](C)NC(=O)C2CCN(S(=O)(=O)c3ccc(C)cc3)CC2)cc1OC	-15	-13	/	1.1	/	1.1	/
C[C@@H](C(=O)Nc1ccc2ccccc2c1)[C@H]1C[C@]1(C)[C@H](NC(=O)c1cccnc1)c1ccccc1	13	-81	18	1.8	0.8	0.87	/
CCC(C(=O)NCCC(C)C)n1ccc2cc(S(=O)(=O)N3CCCCC3)ccc21 (stereo unspecified)	-14	-170	/	2.7*	/	1.1	-159
O=C(N/N=C/c1ccc([N+](=O)[O-])o1)c1ccc2c(c1)OCO2	-8	45*	/	0.55	/	1.1	55*
